Measurements reported in ChEMBL document CHEMBL4330067, “Synthesis and mechanistic studies of diketo acids and their bioisosteres as potential antibacterial agents” (Eur J Med Chem, 2019).
Values after ≈ are worked out from the molar mass of the structure shown.

Key:
[1] = system: Escherichia coli; assay: Antibacterial activity against Escherichia coli ATCC 25922 after 24 hrs by broth dilution assay; assay type: functional; settings: ATCC 25922, 24 h
Outline: (§1)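 Broth dilution per NCCLS in nutrient broth, serial dilutions 1000 to 7.8 µg/mL, DMSO below 4% final. Inoculum approx. 2.5×10⁶ cells/mL, 37 °C with shaking at 150 rpm for 24 h. MIC taken as the lowest concentration with no visible growth. Ciprofloxacin served as positive control.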

[2] = system: Enterococcus faecalis; assay: Antibacterial activity against Enterococcus faecalis MTCC 439 after 24 hrs by broth dilution assay; assay type: functional; settings: MTCC 439, 24 h; outline: as §1
[3] = Inhibition of human methionine aminopeptidase 1B using Met-AMC as substrate by Dixon method
Outline: (§2)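 Purified MetAP at 4 µM in 50 mM HEPES with 150 mM KCl and CoCl2 at 3 molar equivalents of enzyme. pH 7.5 for SpMetAP1a and EfMetAP1a, pH 8.0 for HsMetAP1b. Substrate L-Met-AMC at 50, 100 and 150 µM. Compounds (10 mM DMSO stocks) tested over 1 to 120 µM for % inhibition; Ki by Dixon method.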

[4] = Inhibition of Streptococcus pneumoniae methionine aminopeptidase 1A using Met-AMC as substrate by Dixon method; outline: as §2
[5] = system: Enterococcus faecalis; assay: Inhibition of Enterococcus faecalis methionine aminopeptidase 1A at 100 uM using Met-AMC as substrate relative to control; outline: as §2
[6] = system: Pseudomonas aeruginosa; assay: Antibacterial activity against Pseudomonas aeruginosa MTCC 2453 after 24 hrs by broth dilution assay; assay type: functional; settings: MTCC 2453, 24 h; outline: as §1
[7] = Inhibition of Mycobacterium tuberculosis methionine aminopeptidase 1C using Met-AMC as substrate by Dixon method
[8] = Inhibition of Enterococcus faecalis methionine aminopeptidase 1A using Met-AMC as substrate by Dixon method; outline: as §2
[9] = system: Salmonella typhimurium; assay: Antibacterial activity against Salmonella typhimurium MTCC 3224 after 24 hrs by broth dilution assay; assay type: functional, Salmonella enterica subsp. enterica serovar Typhimurium; settings: Salmonella enterica, MTCC 3224, 24 h; outline: as §1
[10] = system: Streptococcus pneumoniae; assay: Inhibition of Streptococcus pneumoniae methionine aminopeptidase 1A at 100 uM using Met-AMC as substrate relative to control; outline: as §2
[11] = system: Mycobacterium tuberculosis; assay: Inhibition of Mycobacterium tuberculosis methionine aminopeptidase 1C at 100 uM using Met-AMC as substrate relative to control
Outline: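 Purified MtMetAP1c (4 µM) in 50 mM Hepes pH 7.5 with 150 mM KCl and CoCl2 at three molar equivalents of enzyme. Substrate was L-Met-AMC at 50, 100 or 150 µM. Compounds came from 10 mM DMSO stocks. Percent inhibition was taken against the uninhibited control.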

[12] = species on record: Homo sapiens; assay: Inhibition of human methionine aminopeptidase 1B at 100 uM using Met-AMC as substrate relative to control; outline: as §2
[13] = system: Streptococcus pneumoniae; assay: Antibacterial activity against Streptococcus pneumoniae MTCC 655 after 24 hrs by broth dilution assay; assay type: functional; settings: MTCC 655, 24 h; outline: as §1
[14] = system: Klebsiella pneumoniae; assay: Antibacterial activity against Klebsiella pneumoniae ATCC 700603 after 24 hrs by broth dilution assay; assay type: functional; settings: Klebsiella pneumoniae, 700603, 24 h; outline: as §1
[15] = system: Escherichia coli; assay: Antibacterial activity against Escherichia coli MRAE44 after overnight incubation; assay type: functional
Outline: (§3)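 Multidrug-resistant E. coli isolates in Luria broth, test range 8 to 1024 µg/mL (ciprofloxacin 0.49 to 63.3 µg/mL). Inoculum 10 µL of a 1000-fold diluted 0.1 OD600 culture, incubated overnight at 37 °C. OD read at 600 nm. % inhibition = (a−b)/a×100, with media and compound-colour blanks subtracted.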

[16] = system: Escherichia coli; assay: Antibacterial activity against Escherichia coli MRAE26 after overnight incubation; assay type: functional; outline: as §3
[17] = system: Escherichia coli; assay: Antibacterial activity against Escherichia coli MRAE32 after overnight incubation; assay type: functional; outline: as §3
[18] = system: Escherichia coli; assay: Antibacterial activity against Escherichia coli MRAE33 after overnight incubation; assay type: functional; outline: as §3
[19] = system: Escherichia coli; assay: Antibacterial activity against Escherichia coli MRA11 after overnight incubation; assay type: functional; outline: as §3
[20] = system: Escherichia coli; assay: Antibacterial activity against Escherichia coli MROB11 after overnight incubation; assay type: functional; outline: as §3
[21] = system: Escherichia coli; assay: Antibacterial activity against Escherichia coli MRC24 after overnight incubation; assay type: functional; outline: as §3
[22] = system: Escherichia coli; assay: Antibacterial activity against Escherichia coli MRC17 after overnight incubation; assay type: functional; outline: as §3

SMILES	MIC [1]	MIC [2]	Ki [3]	Ki [4]	inhibition [5]	MIC [6]	Ki [7]	Ki [8]	MIC [9]	inhibition [10]	inhibition [11]	inhibition [12]	MIC [13]	MIC [14]	also measured
Cc1c(C(=O)/C=C(\O)C(=O)O)oc2ccc(Br)cc12	1000 µg/mL (≈ 3080 µM)	62.5 µg/mL (≈ 192 µM)	32.7 µM	27.5 µM	91.9%	125 µg/mL (≈ 384 µM)	26.3 µM	17.7 µM	500 µg/mL (≈ 1540 µM)	93.4%	93.5%	88.2%	62.5 µg/mL (≈ 192 µM)	1000 µg/mL (≈ 3080 µM)	
O=C(O)c1cn(C2CC2)c2cc(N3CCNCC3)c(F)cc2c1=O [CIPROFLOXACIN]		0.0625 µg/mL (≈ 0.189 µM)							0.0156 µg/mL (≈ 0.0471 µM)				0.312 µg/mL (≈ 0.942 µM)	0.25 µg/mL (≈ 0.754 µM)	ICmax [15]: 63.3 µg/mL; ICmax [16]: 1.975 µg/mL; ICmax [17]: 63.3 µg/mL; ICmax [18]: 7.9 µg/mL; ICmax [19]: 63.3 µg/mL; MIC ([19]; Escherichia coli, MRA11): 128 µg/mL (≈ 386 µM); ICmax [20]: 1.975 µg/mL; ICmax [21]: 1.975 µg/mL; ICmax [22]: 63.3 µg/mL; MIC ([22]; Escherichia coli, MRC17): 128 µg/mL (≈ 386 µM)
Cc1ccccc1C(=O)/C=C(\O)C(=O)O	250 µg/mL (≈ 1210 µM)	500 µg/mL (≈ 2420 µM)	73.8 µM	87.5 µM	54.7%	1000 µg/mL (≈ 4850 µM)	37.5 µM	62.6 µM	1000 µg/mL (≈ 4850 µM)	62.8%	65.7%	52.3%	500 µg/mL (≈ 2420 µM)	1000 µg/mL (≈ 4850 µM)	
CCOC(=O)/C(O)=C/C(=O)c1ccc(Cl)cc1	500 µg/mL (≈ 1960 µM)	250 µg/mL (≈ 982 µM)	56.1 µM	62.6 µM	27.3%	500 µg/mL (≈ 1960 µM)	39.5 µM		500 µg/mL (≈ 1960 µM)	55.3%	70.5%	61%	500 µg/mL (≈ 1960 µM)	> 1000 µg/mL	
Cc1ccccc1C(=O)/C=C(\O)C(=O)N[C@H](C)C(=O)O	1000 µg/mL (≈ 3610 µM)	500 µg/mL (≈ 1800 µM)	54 µM	59.9 µM	63.2%	1000 µg/mL (≈ 3610 µM)		64 µM	1000 µg/mL (≈ 3610 µM)	58%	47.7%	59.2%	500 µg/mL (≈ 1800 µM)	1000 µg/mL (≈ 3610 µM)	
Cc1ccccc1-c1cc(C(=O)O)on1			104 µM		32%					42.4%	43.7%	49%			
COC(=O)[C@@H](C)NC(=O)c1cc(-c2oc3ccc(Br)cc3c2C)no1					18.8%					36.5%		45.1%			
CCOC(=O)c1cc(-c2ccc(Cl)cc2)no1	500 µg/mL (≈ 1990 µM)	500 µg/mL (≈ 1990 µM)	160 µM		19.4%	500 µg/mL (≈ 1990 µM)	152 µM		> 1000 µg/mL	40.3%	47.4%	66.3%	1000 µg/mL (≈ 3970 µM)	1000 µg/mL (≈ 3970 µM)	
Cc1c(-c2cc(C(=O)N[C@H](C)C(=O)O)on2)oc2ccc(Br)cc12	500 µg/mL (≈ 1270 µM)	125 µg/mL (≈ 318 µM)	3.11 µM		34.6%	1000 µg/mL (≈ 2540 µM)			500 µg/mL (≈ 1270 µM)	42.8%	33.2%	93.4%	250 µg/mL (≈ 636 µM)	> 1000 µg/mL	
CCOC(=O)c1cc(-c2ccccc2C)no1			123 µM		27.6%					41.4%	47.1%	48.9%			
